CC50, HSV-1 inhibitory activity and EC50 data for six compounds are collected here from ChEMBL document CHEMBL1126217, “Side-chain derivatives of biologically active nucleosides. 1. Side-chain analogs of 3'-azido-3'-deoxythymidine (AZT)” (J Med Chem, 1992).

SMILES strings stand for the structures. Converted amounts (≈) assume the structure as drawn. The source made the active and inactive calls. The calls are words filed in the database; no cut-off is given here.

In assay [1] the test system is Vaccinia virus. The assay can be described thus: Inhibitory activity against Vaccinia virus(VV)at a concentration 400 ug/mL; not effective. The assay is classed as functional, organism-based. Particulars: Orthopoxvirus vaccinia.
A short description of assay [2]: Inhibitory activity against herpes simplex virus type-1 (HSV-1) at a concentration 400 ug/mL; not effective. The format is functional, organism-based. The note with it: Human alphaherpesvirus 1.
Assay [3] relates to Human alphaherpesvirus 2. The assay can be described thus: Inhibitory activity against herpes simplex virus type-2 (HSV-2) at a concentration 400 ug/mL; not effective. The assay is classed as functional, organism-based.
The subject of assay [4] is Human immunodeficiency virus. The assay can be described thus: Compound was evaluated for the cytotoxic concentration against HIV. The assay is classed as functional. Particulars: Human immunodeficiency virus 1. The method in brief: (§1)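 Infected cells mixed with serial compound dilutions (tested up to 200 μg/mL) and incubated 5 days at 37 °C. Viable cells counted microscopically in a hematocytometer by trypan blue exclusion to give 50% effective and cytotoxic concentrations.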

The test system of assay [5] is Vaccinia virus. As to the kind of experiment: Inhibitory activity against Vaccinia virus(VV) at a concentration 400 ug/mL; not effective. The format is functional, organism-based. Particulars: Orthopoxvirus vaccinia.
Assay [6] deals with Vesicular stomatitis virus. The assay can be described thus: Inhibitory activity towards Vesicular stomatitis virus(VSV). The assay is classed as functional.
Assay [7] has as its system Human alphaherpesvirus 1. As to the kind of experiment: Inhibitory activity towards herpes simplex virus type-1 (HSV-1).
Assay [8] concerns Vaccinia virus. The assay can be described thus: Inhibitory activity towards Vaccinia virus(VV). The assay is classed as functional. Particulars: Orthopoxvirus vaccinia.
Assay [9] has as its system Human alphaherpesvirus 2. The assay can be described thus: Inhibitory activity towards herpes simplex virus type-2 (HSV-2).
Assay [10] has as its system MT4. The assay can be described thus: Inhibitory activity toward HIV replication in MT-4 cells. The format is functional, cell-based. Particulars: Homo sapiens. The method in brief: as §1

As for `Cc1cn(C2CC(N=[N+]=[N-])C([C@H](C)O)O2)c(=O)[nH]c1=O` (some centres not stated), the CC50 result in assay [1] and in assay [3] was “inactive” in each case. Besides, the HSV-1 inhibitory activity result in assay [2] was “inactive”. The CC50 in [4] is more than 200 µg/mL.
As for `Cc1cn(C2CC(N=[N+]=[N-])C([C@@H](O)CO)O2)c(=O)[nH]c1=O` (some centres not stated), the CC50 result in assay [1] and in assay [3] was “inactive” in each case. Further, the HSV-1 inhibitory activity entry in [2] was “inactive”. This compound also returned a CC50 in assay [4] of 17.7 µg/mL (≈ 59.5 µM).
For `Cc1cn(C2CC(N=[N+]=[N-])C(CCO)O2)c(=O)[nH]c1=O` (configuration not stated), the HSV-1 inhibitory activity entry in assay [2] was “inactive”. In addition, the CC50 entry in assay [3] and in assay [5] was “inactive” throughout. This compound gave a CC50 in [4] of 200 µg/mL (≈ 711 µM).
For `Cc1cn(C2CC(N=[N+]=[N-])C([C@@H](C)O)O2)c(=O)[nH]c1=O` (some centres not stated), the CC50 is more than 400 µg/mL in assay [6]; 150 µg/mL (≈ 533 µM) in assay [7]; 300 µg/mL (≈ 1070 µM) in assay [8]; more than 200 µg/mL in assay [4]; 300 µg/mL (≈ 1070 µM) in assay [9].
Regarding `Cc1cn([C@H]2C[C@H](N=[N+]=[N-])[C@@H](CO)O2)c(=O)[nH]c1=O` [ZIDOVUDINE], the concentration giving a half-maximal response (EC50) (as a rule, the concentration needed to bring the measured effect to its halfway point) in [10] came to 0.002 µg/mL (≈ 0.00748 µM).
Take `Cc1cn(C2CC(N=[N+]=[N-])C([C@H](O)CO)O2)c(=O)[nH]c1=O` (some centres not stated): the CC50 result in assay [1] and in assay [3] was “inactive” each time. Besides, in assay [2], the HSV-1 inhibitory activity result is “inactive”. Also, in [4], the CC50 is more than 200 µg/mL.
